From ChEMBL document CHEMBL1125845, “Indazolinones, a new series of redox-active 5-lipoxygenase inhibitors with built-in selectivity and oral activity” (J Med Chem, 1991)
pIC50: −log10 of the molar value.

Tests used:
Cyclooxygenase [1] = target: T1, Cyclooxygenase (Rattus norvegicus, UniProt P35355+Q63921); test: In vitro inhibition of PGE-2 production was measured in rat blood; format: functional
T1 sequence (P35355 whole entry): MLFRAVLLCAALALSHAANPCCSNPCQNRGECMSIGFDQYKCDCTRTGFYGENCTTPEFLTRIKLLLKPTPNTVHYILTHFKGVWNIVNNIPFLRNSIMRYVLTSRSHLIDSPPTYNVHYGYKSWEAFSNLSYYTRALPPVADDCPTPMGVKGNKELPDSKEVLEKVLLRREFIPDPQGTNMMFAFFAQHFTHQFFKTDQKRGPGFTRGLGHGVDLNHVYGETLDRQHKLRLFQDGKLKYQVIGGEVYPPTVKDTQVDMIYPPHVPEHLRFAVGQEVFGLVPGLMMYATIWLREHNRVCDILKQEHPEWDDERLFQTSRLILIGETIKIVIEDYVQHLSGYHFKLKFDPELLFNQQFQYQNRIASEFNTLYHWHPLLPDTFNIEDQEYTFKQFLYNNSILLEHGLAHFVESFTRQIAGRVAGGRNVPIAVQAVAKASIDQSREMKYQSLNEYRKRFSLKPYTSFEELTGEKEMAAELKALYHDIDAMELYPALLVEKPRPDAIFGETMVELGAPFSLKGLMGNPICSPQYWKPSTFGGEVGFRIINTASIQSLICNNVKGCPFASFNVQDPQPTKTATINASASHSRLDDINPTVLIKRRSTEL
T1 sequence (Q63921 whole entry): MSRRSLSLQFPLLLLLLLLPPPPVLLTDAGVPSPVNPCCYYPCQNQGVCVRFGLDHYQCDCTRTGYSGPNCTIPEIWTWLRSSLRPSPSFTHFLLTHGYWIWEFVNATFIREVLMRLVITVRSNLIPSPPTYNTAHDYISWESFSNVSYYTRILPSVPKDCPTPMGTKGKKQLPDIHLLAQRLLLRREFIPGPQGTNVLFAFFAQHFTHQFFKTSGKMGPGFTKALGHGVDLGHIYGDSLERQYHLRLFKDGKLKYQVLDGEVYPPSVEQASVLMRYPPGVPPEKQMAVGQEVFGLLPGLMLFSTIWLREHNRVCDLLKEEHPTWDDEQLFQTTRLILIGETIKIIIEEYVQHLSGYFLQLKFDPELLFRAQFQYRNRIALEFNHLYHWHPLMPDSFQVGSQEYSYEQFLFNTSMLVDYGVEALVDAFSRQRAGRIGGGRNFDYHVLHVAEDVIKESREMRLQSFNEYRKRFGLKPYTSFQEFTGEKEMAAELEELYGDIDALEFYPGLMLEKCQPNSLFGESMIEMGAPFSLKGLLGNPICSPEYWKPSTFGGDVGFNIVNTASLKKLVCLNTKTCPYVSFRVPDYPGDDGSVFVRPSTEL

[2] = target: T2, Polyunsaturated fatty acid 5-lipoxygenase (Rattus norvegicus, UniProt P12527); test: In vitro inhibition of LTB4 production was measured in rat blood; format: functional
T2 sequence (P12527 whole entry): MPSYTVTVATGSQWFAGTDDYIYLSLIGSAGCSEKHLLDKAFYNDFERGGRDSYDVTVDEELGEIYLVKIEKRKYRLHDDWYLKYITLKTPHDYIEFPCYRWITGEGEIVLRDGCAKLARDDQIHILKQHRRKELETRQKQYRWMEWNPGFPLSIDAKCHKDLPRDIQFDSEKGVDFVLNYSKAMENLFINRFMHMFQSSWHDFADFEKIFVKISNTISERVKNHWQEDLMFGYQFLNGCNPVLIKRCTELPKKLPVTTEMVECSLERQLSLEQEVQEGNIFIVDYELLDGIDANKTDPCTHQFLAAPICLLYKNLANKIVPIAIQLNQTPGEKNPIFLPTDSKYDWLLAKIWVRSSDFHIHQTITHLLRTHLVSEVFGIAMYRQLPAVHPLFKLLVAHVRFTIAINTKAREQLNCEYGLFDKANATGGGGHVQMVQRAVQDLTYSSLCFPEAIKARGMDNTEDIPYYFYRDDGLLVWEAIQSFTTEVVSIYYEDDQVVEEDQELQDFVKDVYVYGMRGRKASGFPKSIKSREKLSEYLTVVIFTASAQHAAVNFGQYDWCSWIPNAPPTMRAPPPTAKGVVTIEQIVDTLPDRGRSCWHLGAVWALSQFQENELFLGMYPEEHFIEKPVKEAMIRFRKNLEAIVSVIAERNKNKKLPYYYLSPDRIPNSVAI
Procedure, shortened: (§1)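 Pooled heparinized blood from male Alderley Park Wistar rats (vena cava) held on ice; preincubated with compound in DMSO (1% final) 15 min at 37 °C, then A23187 (20 µg/mL) added for a further 15 min; stopped with cocktail of indomethacin, EGTA and azide; plasma LTB4 and PGE2 by radioimmunoassay. IC50 by nonlinear regression from two experiments.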

[3] = target: Polyunsaturated fatty acid 5-lipoxygenase (Canis lupus familiaris); test: Ex vivo inhibition of LTB4 production was measured in dog blood
Canis familiaris = species: Canis familiaris; test: In vitro test for the induction of the production of methemoglobin (MHb) in dog blood; format: functional, Canis lupus familiaris
Procedure, shortened: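 Pooled heparinized dog blood (leg vein) incubated with compound for 2 h at 37 °C; methemoglobin quantified by cooximeter.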

Cyclooxygenase [4] = target: T1, Cyclooxygenase; test: In vitro inhibition of PGE-2 (PG) production in rat blood; 3-30; format: functional; procedure, shortened: as §1

Row | IC50 (Cyclooxygenase [1]) [µM] | pIC50 [2] | ED50 [3] [mg/kg] | SMILES | further results
1 | 2.7 |  |  | O=c1c2ccccc2[nH]n1-c1ccccc1 | 
2 | 18 |  |  | O=c1c2ccccc2[nH]n1Cc1ccccc1 | 
3 |  | < 4.52 |  | c1ccc(COc2[nH]nc3ccccc23)cc1 | 
4 |  | 4.52 |  | O=c1[nH]n(-c2ccccc2)c2ccccc12 | 
5 |  | < 4.52 | > 100 | Cn1c2ccccc2c(=O)n1Cc1ccccc1 | 
6 | 30 |  |  | Oc1n[nH]c2ccccc12 | ED25 (Canis familiaris): 40 µM
7 | 21 | 5.60 | 10 | Cc1ccc(Cn2[nH]c3ccccc3c2=O)cn1 | 
8 | 94 |  |  | O=c1c2ccccc2[nH]n1Cc1c[nH]c2ccccc12 | 
9 | 400 | 5.85 | > 100 | C[C@H](c1cccc2ccccc12)n1[nH]c2ccccc2c1=O | 
10 | > 30 | 5.52 | 5 | Cc1ccncc1Cn1[nH]c2ccccc2c1=O | 
11 | 18 |  |  | O=c1c2ccccc2[nH]n1Cc1ccc2ccccc2c1 | 
12 | 3.8 | 6.27 | > 100 | O=c1c2ccccc2[nH]n1CCCc1ccccc1 | 
13 | > 300 |  |  | O=c1c2ccccc2[nH]n1Cc1cccnc1 | ED25 (Canis familiaris): 7.5 µM
14 | 67 |  |  | O=c1c2ccccc2[nH]n1Cc1ccccn1 | 
15 | 48 | 4.96 |  | C[C@@H](c1cccc2ccccc12)n1[nH]c2ccccc2c1=O | 
16 | 12 | 5.85 | 5 | O=c1c2ccccc2[nH]n1Cc1cccnc1Cl | 
17 | 17 |  |  | Cn1[nH]c2ccccc2c1=O | ED25 (Canis familiaris): 10 µM
18 | 39 | 6.00 | 10 | O=c1c2ccccc2[nH]n1Cc1cncc(Br)c1 | 
19 |  |  |  | CCCCCNC(=O)c1cccc2[nH]n(Cc3cccnc3)c(=O)c12 | ED25 (Canis familiaris): >250 µM
20 | 15 |  |  | O=c1c2ccccc2[nH]n1CCc1ccccc1 | 

Row | IC50 (Cyclooxygenase [1]) [µM] | pIC50 [2] | ED50 [3] [mg/kg] | SMILES | further results
21 |  | > 6.00 | 15 | O=c1c2ccccc2[nH]n1Cc1ccc(Cl)nc1 | IC50 (Cyclooxygenase [4]): 3 µM
22 | 26 | 6.11 | > 100 | O=c1c2ccccc2[nH]n1CCCCc1ccccc1 | 
23 | > 100 |  |  | O=c1c2ccccc2[nH]n1Cc1cncs1 | 
24 | 13 |  |  | O=c1c2ccccc2[nH]n1Cc1ccco1 | 
25 | 26 |  |  | O=c1c2ccccc2[nH]n1Cc1cccs1 | 
26 | 280 |  |  | O=c1c2ccccc2[nH]n1Cc1ccncc1 | 
27 | 100 | 6.21 | > 100 | O=c1c2ccccc2[nH]n1Cc1cccc2ccccc12 | 
28 | 58 | 5.59 | 10 | Cc1ncccc1Cn1[nH]c2ccccc2c1=O | 
29 |  |  |  | CCCCCNC(=O)c1cccc2[nH]n(C)c(=O)c12 | ED25 (Canis familiaris): >250 µM
30 | 81 | 5.74 | 15 | Cc1cncc(Cn2[nH]c3ccccc3c2=O)c1 | 
31 |  |  |  | COc1ccc(Cn2[nH]c3ccccc3c2=O)cn1 | IC50 (Cyclooxygenase [4]): 3 µM
32 | 20 | 5.52 | > 100 | Cn1[nH]c(=O)c2ccccc21 | 
33 |  | < 4.52 |  | COc1nn(Cc2ccccc2)c2ccccc12 | 
34 |  | < 4.52 |  | Cn1c(=O)c2ccccc2n1Cc1ccccc1 | 
35 |  |  |  | CCCCCNC(=O)c1cccc2n[nH]c(O)c12 | ED25 (Canis familiaris): >250 µM
36 | 31 | 5.47 |  | O=c1[nH]n(Cc2ccccc2)c2ccccc12 | 
37 | 50 |  |  | O=c1cc(-c2ccccc2)oc2cc(O)c(O)c(O)c12 [BAICALEIN] | 
38 | 5 |  |  | NC1=NN(c2cccc(C(F)(F)F)c2)CC1 [BW-755C] | 
39 | 30 |  |  | CC(Cc1ccc(O)c(O)c1)C(C)Cc1ccc(O)c(O)c1 (stereo unspecified) [NORDIHYDROGUAIARETIC ACID] | 
40 | 3 |  |  | O=C1CCN(c2ccccc2)N1 [PHENIDONE] | 

Row | SMILES | IC50 (Cyclooxygenase [1]) [µM] | pIC50 [2] | ED50 [3] [mg/kg] | further results
41 | O=c1c(O)c(-c2ccc(O)c(O)c2)oc2cc(O)cc(O)c12 [QUERCETIN] | 50 |  |  | 
